Assay outcomes from PubChem BioAssay.
MC4R antagonist: MC4R antagonists of cAMP signaling, primary screen, cell-based, TR-FRET, antagonist arm of biased-ligand search; inhibition, % at 6.5 µM; hit rate 0.48% among 360,000; MC4R-expressing cells, MTII-stimulated cAMP, LANCE TR-FRET;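 active means inhibition above its plate's cutoff, the mean of tested wells on that plate plus 3 SD, cut at about 29% in these data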
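material = U2OS cells stably expressing human melanocortin 4 receptor (MC4R) | also added = Melanotan II challenge | dosing = single nominal compound dose of 6.5 µM | detection = TR-FRET with Eu-cAMP and labeled anti-cAMP, 671 nm | replication = singlicate | timing = compound 30 min, challenge 1 h, detection 1 h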
m5-HT2A agonist: mouse Htr2a agonists via beta-arrestin recruitment, primary screen, cell-based, luminescence | CHO-K1 mHTR2A beta-arrestin complementation; percent of 30 µM serotonin response | activation, % at 7.6 µM | hit rate 0.66% among 360,000 | AID 624169, 2012;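 active means activation above a run cutoff, the mean activation of all tested compounds plus 3 SD, cut at about 14% in these data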
Target sequence (P35363 whole entry, looked up): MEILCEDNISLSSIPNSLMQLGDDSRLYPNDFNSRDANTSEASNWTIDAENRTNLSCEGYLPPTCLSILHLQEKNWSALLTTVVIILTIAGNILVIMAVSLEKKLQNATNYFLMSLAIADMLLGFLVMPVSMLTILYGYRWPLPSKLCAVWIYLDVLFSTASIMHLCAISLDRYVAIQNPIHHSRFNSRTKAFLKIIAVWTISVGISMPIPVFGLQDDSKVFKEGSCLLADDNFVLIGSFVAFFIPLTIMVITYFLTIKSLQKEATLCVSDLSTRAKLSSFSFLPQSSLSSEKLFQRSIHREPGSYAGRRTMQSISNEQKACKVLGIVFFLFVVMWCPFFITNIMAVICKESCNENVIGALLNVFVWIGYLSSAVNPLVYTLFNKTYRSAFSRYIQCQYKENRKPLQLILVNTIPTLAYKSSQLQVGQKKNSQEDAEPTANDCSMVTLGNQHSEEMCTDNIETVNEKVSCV
MC4R barr agon: MC4R agonists recruiting beta-arrestin, primary screen, cell-based, luminescence, agonist arm of biased-ligand search. Melanocortin receptor 4 (Homo sapiens), P32245. U2OS MC4R beta-arrestin complementation; percent of melanotan II response, DMSO zero. activation, % at 8.9 µM. hit rate 0.98% among 360,000. AID 540308, 2011;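 active means activation above a per-plate cutoff, the mean activation of sample wells on that plate plus 3 SD, cut at about 8% in these data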
EBI2 antag: EBI2 receptor antagonists, beta-arrestin recruitment, primary screen, cell-based, luminescence, 7a,25-OHC stimulation, uHTS; hit rate 0.81% among 360,000; inhibition, % at 5 µM; 7a,25-OHC stimulated; in the data active means inhibition above about 38%;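 further: enzyme fragment complementation signal reports receptor beta-arrestin coupling in cells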
MC4R barr ag: MC4R beta-arrestin agonists, retest, confirmation, cell-based, luminescence, U2OS; shares compounds with MC4R barr agon; U2OS MC4R beta-arrestin recruitment; scaled DMSO 0%, Melanotan II 100%; activation, % at 8.9 µM; hit rate 31% among 2,400;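 active means mean activation across replicates above the hit cutoff set in the earlier primary screen, cut at about 8% in these data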
MOR DOR agonist: agonists of MOR-DOR heterodimerization, counter-screen for MC4R biased agonist project, cell-based, luminescence | U2OS PathHunter beta-arrestin, beta-gal luminescence; percent of deltorphin B response, DMSO zero | shares compounds with MC4R barr agon | activation, % at 9.2 µM | hit rate 5.8% among 2,400 | AID 602194, 2012;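 active means mean activation across replicates exceeds the hit threshold derived in the earlier primary screen, cut at about 18% in these data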
Numbers stand for hits; - = inactive; . = no result shown. In the library only some 2.8% were active in any assay of this set; here they are far more common.

SMILES	MC4R antagonist	m5-HT2A agonist	MC4R barr agon	EBI2 antag	MC4R barr ag	MOR DOR agonist
O=C(CSC1=Nc2ccccc2C2CC=NN12)Nc1ccc(F)cc1Cl (stereo not given)	-	-	25.6	-	-	-
C[C@H](CO)N1C[C@H](C)[C@@H](CN(C)C(=O)c2ccccn2)Oc2cc(Br)ccc2S1(=O)=O	-	-	-	-	.	.
COc1ccc(NC(=O)c2cc(-c3ccco3)on2)c(OC)c1	-	-	10	-	-	-
CC(=O)Nc1cc(-c2ccc(C(=O)NC3CC3)cc2)cn2c(-c3cccc(C(C)=O)c3)cnc12	-	-	16.4	-	18.3	-
CN(C)CCOc1nc(-c2ccccc2)nc2c1oc1ccccc12	-	-	16.4	-	-	-
O=C(CSc1ncnc2c1oc1ccccc12)c1cccs1	-	-	13.3	-	-	-
CCN(CC)CC(=O)Nc1ccc(Oc2ccc(NC(=O)CN(CC)CC)cc2)cc1	-	-	-	-	.	.
COc1ccc([C@H]2CC(=O)C=C(c3ccc4c(c3)OCO4)C2)cc1	-	-	-	-	.	.
Cc1ccc(Cn2cccc2/C=N/NC(=S)Nc2ccc(C)cc2)cc1	-	-	21	-	8.8	-
O=C1C=C(c2ccc(O)cc2)C[C@@H](c2ccc3c(c2)OCO3)C1	-	-	-	-	.	.
O=C(Cc1ccc(NC(=O)C2CCN(C(=O)C3CC3)CC2)cc1)Nc1ccc(C(=O)N2CCOCC2)cc1	-	-	-	-	.	.
COc1ccc(-c2cc3ccccc3oc2=O)cc1NC(=O)c1ccc([N+](=O)[O-])o1	-	-	-	-	.	.
Cc1cccc2sc(N(CCCN(C)C)C(=O)COc3ccc(Cl)cc3)nc12	-	-	-	-	.	.
Cc1nc2c(o1)C(=O)c1ccccc1C2=Nc1ccccc1	-	-	-	-	.	.
Cc1ccc(S(=O)(=O)N2CCN(C(=O)C3CCN(C(=O)c4ccc(F)cc4)CC3)CC2)c(C)c1	-	-	-	-	.	.
C=C(C)c1cccc(C(C)(C)NC(=O)NCc2ccc(OC)cc2)c1	-	-	16.9	-	-	-
CCCn1c(N)c(C(=O)CSc2nnc(Cc3cccs3)n2C2CC2)c(=O)n(C)c1=O	-	-	-	-	.	.
O=C(OCc1nnc(-c2ccccc2)o1)C1CCN(C(=O)c2ccc(Cl)cc2)CC1	-	-	-	-	.	.
COc1ccc(-c2cc(NC=O)c3ncc(-c4cccc(C(C)=O)c4)n3c2)cc1	-	-	13.2	-	12.7	-
O=[N+]([O-])c1cc(S(=O)(=O)N2CCCC2)ccc1N/N=C/c1cccs1	-	-	20	-	-	-
O=C(NCc1ccccc1)C1c2ccccc2OCC(=O)N1Cc1ccccc1 (stereo not given)	.	-	.	-	.	.
CCc1c(C(=O)Nc2ccc(OC)cc2)[nH]c(C)c1C(C)=O	-	-	-	-	.	.
CCOc1ccc(-c2nc(CSCC(=O)N3CCN(C(=O)c4ccco4)CC3)c(C)o2)cc1	-	-	-	-	.	.
Cc1nnn(-c2nonc2N)c1C(=O)N/N=C/c1cccc2ccccc12	-	-	-	-	.	.
CCOc1cc(CNCCc2ccc(S(N)(=O)=O)cc2)ccc1OCc1ccc(Cl)cc1	-	-	12	-	71	58
SMILES	MC4R antagonist	m5-HT2A agonist	MC4R barr agon	EBI2 antag	MC4R barr ag	MOR DOR agonist
Cc1ccc(-n2nc3c(c2NC(=O)c2ccc4c(c2)OCO4)CS(=O)(=O)C3)c(C)c1	-	-	-	-	.	.
Cc1ccnc(Nc2nc(-c3ccc(O)cc3O)cs2)c1	-	-	18	-	13	-
Cc1ccc(Oc2ccc(Cl)cc2NC(=O)c2ccc(F)cc2F)cc1	-	-	11	-	-	-
COc1ccc(Cn2c(SCc3cc(C)ccc3C)nc3cc(OC)c(OC)cc3c2=N)cc1	-	-	21	-	-	20
CCOC(=O)c1c(CSc2ccc(CC)cc2)oc2ccc(O)c(CN(C)C)c12	-	-	20	-	15	-
CC1CCc2sc(C(=O)OCC(=O)NCc3ccc(F)cc3)cc2C1 (stereo not given)	-	-	13.0	-	-	-
CCOC(=O)Cc1csc(NC(=O)c2sc3nc4ccc(C)cc4cc3c2N)n1	-	-	19.4	-	-	-
O=C(Cc1ccc(NC(=O)C2CCN(C(=O)C3CCCCC3)CC2)cc1)Nc1cccc(C(=O)N2CCCCC2)c1	-	-	-	-	.	.
N#Cc1ccsc1NC(=O)COC(=O)c1ccc2ccccc2c1	-	-	17	-	-	-
COC(=O)c1ccc2nc(-c3cccc(Br)c3)c(Cc3ccccc3)n2c1	.	-	.	-	.	.
COc1ccc(OCc2nn3c(-c4cccc(OC)c4)nnc3s2)cc1	-	-	11	-	-	-
CCCCNC(=S)N(C)/N=C/c1ccc(OCC(=O)Nc2c(C)cc(C)cc2C)c(OC)c1	-	-	14	-	11	-
COc1ccc(-c2[nH]nc3nc(N4CCN(C(=O)c5ccoc5)CC4)cc(C(F)(F)F)c23)cc1	-	-	-	-	.	.
Cc1ccc(Cn2ccc(NC(=O)c3noc4c3CCc3ccccc3-4)n2)cc1	-	-	-	-	.	.
CCC(c1nnnn1-c1ccc2c(c1)OCCO2)N1CCN(C(=O)C2CCCO2)CC1 (stereo not given)	.	-	.	-	.	.
COc1ccc(/C=C2\SC(N3CCc4ccccc4C3)=NC2=O)cc1	-	-	-	-	.	.
CC(=O)Nc1ccc(NC(=O)c2ccc(-c3ccccc3Cl)o2)cc1	-	-	-	-	.	.
C/C(=N/NC(=O)CSCc1ccc(Cl)cc1)c1cccc(NC(=O)c2ccccc2)c1	-	-	21.6	-	-	-
Cc1ccc2sc(N(CCCN(C)C)C(=O)CN3C(=O)c4ccccc4C3=O)nc2c1C	-	-	18	-	19	-
O=C(NCC1CCCN1S(=O)(=O)c1ccccc1)C(=O)NC1CC1 (stereo not given)	-	-	-	-	.	.
CCN1C(=O)/C(=C2/Sc3ccc(OC)cc3N2C)SC1=Nc1cccc(O)c1	-	-	14	-	17	-
COc1ccc(NC(=O)COC(=O)c2c(NC(C)=O)sc(C)c2C)cc1	-	-	31	-	18	-
NS(=O)(=O)c1ccc(N/N=C/c2ccccc2C(=O)O)c([N+](=O)[O-])c1	-	-	-	-	.	.
